# Results gathered from unrelated publications.
# Protocols differ between the studies behind these lines.
Structure (SMILES),tested on,assay,system,conditions,quantity,value
CCCCCCCCCCCCCCCCOP(=O)([O-])OCC[N+](C)(C)C,Leishmania tropica,"parasite growth, resazurin",,promastigote,IC50,2120 nM
N#Cc1c(-c2ccc(OCc3ccccc3)cc2)c(C(N)=S)c(N)n(N)c1=O,Saccharomyces cerevisiae,"microbial growth, well diffusion",ATCC9763,500 µg/mL,inhibition zone,17 mm
COc1ccc(Cc2[nH]/c(=N/C(=O)C34CC5CC(CC(C5)C3)C4)n(C)c2-c2ccc(OC(=O)c3ccccc3)c(OC)c2)cc1,Hepatitis B virus,"viral replication, inhibitor",HePAD38,,IC50,9820 nM
O=C(NC(=S)Nc1cccc(O)c1)c1cccs1,Leishmania tropica,"parasite growth, resazurin",,promastigote,IC50,480 nM
Cc1c(C(N)=S)c(N)n(N)c(=O)c1C#N,Saccharomyces cerevisiae,"microbial growth, well diffusion",ATCC9763,500 µg/mL,inhibition zone,18 mm
Nc1ccc(/C=C/C(=O)NCc2cc3cc(-c4ccc(C(=O)N5CCC(F)(F)CC5)cc4)cc(-c4ccc(F)cc4)c3o2)cn1,PANC-1,"cell growth or viability, CCK-8",,72 h,IC50,> 20000 nM
N#Cc1c(-c2ccc(Cl)cc2Cl)c(C(N)=S)c(N)n(N)c1=O,Saccharomyces cerevisiae,"microbial growth, well diffusion",ATCC9763,500 µg/mL,inhibition zone,11 mm
C=CC(=O)NC1CCN(c2ncc3ncnc(Nc4ccc(Oc5ccc6c(c5)ncn6C)c(C)c4)c3n2)CC1,PANC-1,cell growth or viability,,,EC50,1800 nM
C=CC(=O)Nc1cc(Nc2nccc(-c3cn(C)c4ccccc34)n2)c(OC)cc1N(C)CCN(C)C,PANC-1,"cell growth or viability, MTS",,72 h,IC50,7140 nM
Nc1ccc(/C=C/C(=O)N2CCc3c(oc4c(-c5ccc(F)cc5)cc(-c5ccc(C(=O)N6CCC(F)(F)CC6)nn5)cc34)C2)cn1,PANC-1,"cell growth or viability, CCK-8",,72 h,IC50,> 20000 nM
O=C(NC(=S)Nc1ccccn1)c1ccco1,Leishmania tropica,"parasite growth, resazurin",,promastigote,IC50,940 nM
CN(C)c1ccc(-c2c(C(N)=O)c(N)n(N)c(=O)c2C#N)cc1,Saccharomyces cerevisiae,"microbial growth, well diffusion",ATCC9763,500 µg/mL,inhibition zone,13 mm
